Results from ChEMBL document CHEMBL1159309, “A prolyl endopeptidase-inhibiting benzofuran dimer from Polyozellus multiflex” (J Nat Prod, 2002).

What was measured:
Set-up in all cases: scale not given: the % may be the effect or the level left
[1] = Inhibition of trypsin at 2.4 uM relative to control
In short: (§1)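 Enzyme assays run per supplier catalogue protocols, substrates as printed: […], elastase N-succinyl-Ala-Ala-Ala-pNA. Test sample given in MeOH; control received 10 µL MeOH in its place. Activity relative to solvent-treated control, mean of five data points with standard error of the mean.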

[2] = Inhibition of trypsin at 12.2 uM relative to control; in short: as §1
[3] = Inhibition of trypsin at 97.6 uM relative to control; in short: as §1
[4] = Inhibition of elastase at 2.4 uM relative to control; in short: as §1
[5] = Inhibition of elastase at 12.2 uM relative to control; in short: as §1
[6] = Inhibition of elastase at 97.6 uM relative to control; in short: as §1
[7] = Inhibition of chymotrypsin at 2.4 uM relative to control; in short: as §1
[8] = Inhibition of chymotrypsin at 12.2 uM relative to control; in short: as §1
[9] = Inhibition of chymotrypsin at 97.6 uM relative to control; in short: as §1

- Activity [1]: 3.1%
- Activity [2]: 5.6%
- Activity [3]: 5.9%
- Activity [4]: 22%
- Activity [5]: 27.6%
- Activity [6]: 29%
- Activity [7]: 3.7%
- Activity [8]: 6.6%
- Activity [9]: 4%
SMILES: COC(=O)c1oc2cc(O)c(O)cc2c1-c1c(C(=O)OC)oc2cc(O)c(O)cc12
